Autophagy HCS: autophagy modulation, high-content screen. AID 463193. MEF GFP-LC3 puncta imaging; test concentration mostly 10 µM. calls only at 10 µM (by protocol). 0.98% of 190,000 active;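 active = percentage of spot-positive cells more than 3 SD above its plate mean, without a fluorescence outlier flag or 80% toxicity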;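 also: spot-positive cell cutoff set from DMSO-treated cells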
Insulin prom up: MIN6 insulin promoter up-regulation. MIN6 insulin promoter-GFP reporter, high-content imaging; hits give high values. z-score at 5 µM. 0.3% of 190,000 active. AID 1625;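 active = z-score above 3 at 5 µM with at least 500 cells counted in the well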
INS promoter inh: TRM-6 insulin promoter activity inhibition; TRM-6 cells (human fetal islet line), insulin promoter-eGFP reporter, imaging; reporter expression induced with tamoxifen; inhibition, % at 2 µM; 0.9% of 130,000 active; AID 1273;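 active = inhibition above the mean plus 3 SD, with well images judged a real hit on visual review, cut at about 60% in these data, passing the limit was not always enough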
Arbovirus anti: antivirals against arbovirus infection. arbovirus infection cell-based antiviral screen. inhibition, % at 10 µM. 0.37% of 200,000 active; in the data active = inhibition above about 30%
RBBP9 inhibitor: blocks human serine hydrolase RBBP9. O75884. recombinant RBBP9, FP-Rh probe fluorescence polarization. inhibition, % at 7.94 µM. 0.2% of 220,000 active;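 active = inhibition above the campaign mean of all tested compounds plus 3 SD, cut at about 14% in these data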;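 also: plate controls were DMSO wells with RBBP9 for no effect and wells lacking RBBP9 protein for full effect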
Target sequence (O75884 whole entry, looked up): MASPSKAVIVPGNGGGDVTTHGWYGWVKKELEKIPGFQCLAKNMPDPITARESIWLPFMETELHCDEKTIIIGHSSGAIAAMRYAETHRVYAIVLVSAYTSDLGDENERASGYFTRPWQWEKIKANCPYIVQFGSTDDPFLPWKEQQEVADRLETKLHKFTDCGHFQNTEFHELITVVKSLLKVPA
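Measured by – fluorescence polarization · Test system – RBBP9 protein · Input – 2.5 µM RBBP9 dispensing solution, before mixing · Measure – percent inhibition from mP, scaled between DMSO and no-protein wells · Benchmarks – DMSO-treated enzyme wells and wells lacking RBBP9 · Times – preincubation 30 min plus labeling 45 min at 25 °C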
PKD1 kinase inh: PKD1 (human) kinase inhibition | Q15139 | PKD1 kinase fluorescence polarization assay | inhibition, % (no concentration beside the values) | 0.056% of 200,000 active; in the data active = inhibition above about 50%
* hit, by the source's call. Shown are actives, neighbours in structure and some others; about 2.1% of the full set was active somewhere.

For O=C(NCc1ccccc1)N1CCC(n2cnc3cc(F)ccc32)CC1 the results were Autophagy HCS inactive, Insulin prom up 0.83, INS promoter inh 77.8*, Arbovirus anti -1.1, RBBP9 inhibitor -6.0 and PKD1 kinase inh 8.3.
Screening O=C(c1cccs1)N1N=C(c2ccccc2)CC1c1ccccc1O (stereo not given) returned Autophagy HCS inactive, Insulin prom up -0.32, Arbovirus anti -29.8, RBBP9 inhibitor -2.4 and PKD1 kinase inh 8.7.
`CNC(=O)COC(=O)COc1ccc2c(C)cc(=O)oc2c1` gave Autophagy HCS inactive, Insulin prom up 0.4, Arbovirus anti 0.3, RBBP9 inhibitor 5.1 and PKD1 kinase inh 8.0.
N#CC1=C(SCC(=O)Nc2ccccc2)NC(=O)CC1c1ccc(O)cc1 (stereo not given) was read as Autophagy HCS inactive, Insulin prom up 0.33, Arbovirus anti 42.2*, RBBP9 inhibitor -5.0 and PKD1 kinase inh -16.7.
CC(C)C(=O)N1CCN(c2ccc(NC(=O)c3ccc([N+](=O)[O-])o3)cc2Cl)CC1 was read as Autophagy HCS inactive, Insulin prom up 0.26, INS promoter inh inactive, Arbovirus anti -32.2, RBBP9 inhibitor -3.6 and PKD1 kinase inh 0.5.
Screening C=CCNc1ncnc2c1[nH]c1ccc(Cl)cc12 returned Autophagy HCS inactive, Insulin prom up 0.14, INS promoter inh 93.1*, Arbovirus anti -19.5, RBBP9 inhibitor -0.3 and PKD1 kinase inh -10.7.
For COc1ccc(CNC(=O)c2coc(=O)c3ccccc23)cc1 the results were Autophagy HCS inactive, Insulin prom up -0.13, INS promoter inh 20.0, Arbovirus anti 3.7, RBBP9 inhibitor 3.5 and PKD1 kinase inh 0.3.
`Cn1nnnc1SCC(=O)c1ccc(Br)s1` gave Autophagy HCS inactive, Insulin prom up 2.42, INS promoter inh -8.8, Arbovirus anti 5.0, RBBP9 inhibitor 0.9 and PKD1 kinase inh -3.5.
`COc1ccc(C(=O)OC2CCN(C)CC2)cc1` gave Autophagy HCS inactive, Insulin prom up 0.39, INS promoter inh 0.0, Arbovirus anti -5.1, RBBP9 inhibitor -5.6 and PKD1 kinase inh -14.3.
N#Cc1c(C(F)(F)F)cc(-c2ccc(F)cc2)[nH]c1=O was read as Autophagy HCS inactive, Insulin prom up -0.01, Arbovirus anti 29.7, RBBP9 inhibitor -1.2 and PKD1 kinase inh -5.5.
`Oc1ccccc1/C=N/Nc1cccc2cccnc12` gave Autophagy HCS active, Insulin prom up -0.59, INS promoter inh 29.4, Arbovirus anti -4.2, RBBP9 inhibitor 0.1 and PKD1 kinase inh -9.1.
For COc1ccc(CNC(=O)CSc2nnnn2Cc2ccccc2)cc1 the results were Autophagy HCS inactive, Insulin prom up -0.8, Arbovirus anti -19.8, RBBP9 inhibitor -3.1 and PKD1 kinase inh 7.7.
`COC(=O)CCC(=O)N1CN2CN(C(=O)CCC(=O)OC)CC([N+](=O)[O-])(C2)C1` gave Insulin prom up 0.27 and RBBP9 inhibitor -0.1.
COc1ccc(C(C)C)cc1S(=O)(=O)Nc1ccc(Cl)cn1 was read as Autophagy HCS inactive, Insulin prom up 0.32, INS promoter inh 43.8, Arbovirus anti 0.2, RBBP9 inhibitor -6.7 and PKD1 kinase inh 15.9.
Screening CCn1c(SCC(=O)C(C)(C)C)nnc1-c1ccccn1 returned Autophagy HCS inactive, Insulin prom up 0.65, INS promoter inh 15.0, Arbovirus anti 7.8, RBBP9 inhibitor -5.1 and PKD1 kinase inh -7.1.
`O=C1Nc2ccccc2N(O)N1c1cc(-c2ccccc2)[nH]n1` gave Autophagy HCS inactive, Insulin prom up 0.41, INS promoter inh 85.0*, Arbovirus anti 3.1, RBBP9 inhibitor -0.1 and PKD1 kinase inh -2.3.
Oc1ccc(N=Cc2ccc(O)c(O)c2)cc1 was read as Autophagy HCS inactive, Insulin prom up -2.7, INS promoter inh -91.7, Arbovirus anti 3.7, RBBP9 inhibitor -2.6 and PKD1 kinase inh 15.3.
`O=[N+]([O-])c1cc(Cl)ccc1Sc1cccc2cccnc12` gave Autophagy HCS inactive, Insulin prom up -0.75, INS promoter inh -8.3, Arbovirus anti 6.6, RBBP9 inhibitor -6.5 and PKD1 kinase inh -1.9.
`COc1cc(CNC2CCCC2)cc(Cl)c1OCc1ccccc1Cl` gave Autophagy HCS inactive, Insulin prom up -0.83, INS promoter inh -33.3, Arbovirus anti -29.9, RBBP9 inhibitor -2.9 and PKD1 kinase inh 0.1.
O=c1oc2ccccc2cc1-c1nc2c(s1)CCc1ccccc1-2 was read as Autophagy HCS active, Insulin prom up 1.17, Arbovirus anti 10.8, RBBP9 inhibitor -6.6 and PKD1 kinase inh -11.9.
Screening O=C(NCCCO)c1cc2ccccc2[nH]1 returned Autophagy HCS inactive, Insulin prom up -0.1, Arbovirus anti 1.7, RBBP9 inhibitor -4.7 and PKD1 kinase inh 0.3.
For COCc1cc(C)nc(Nc2ccccc2C)c1C#N the results were Autophagy HCS inactive, Insulin prom up 3.32*, INS promoter inh -408.1, Arbovirus anti 5.9, RBBP9 inhibitor 2.7 and PKD1 kinase inh -10.0.
For O=C(Nc1ccc2c(c1)OCO2)c1noc2c1CCCCC2 the results were Autophagy HCS active, Insulin prom up -0.09, INS promoter inh 6.7, Arbovirus anti -8.7, RBBP9 inhibitor -3.5 and PKD1 kinase inh 3.4.
CCOC(=O)c1cnc(SC)nc1Oc1cccc(NS(=O)(=O)c2ccc(C)cc2)c1 was read as Autophagy HCS active, Insulin prom up -0.51, INS promoter inh -20.0, Arbovirus anti -6.2, RBBP9 inhibitor -10.8 and PKD1 kinase inh -8.5.
Screening CCN(CC)C(=O)CN(C#N)c1nc(OC)nc(N(C)C)n1 returned Autophagy HCS inactive, INS promoter inh -38.7, Arbovirus anti 3.6, RBBP9 inhibitor 5.5 and PKD1 kinase inh 0.3.
Screening CCOC(=O)c1ccc(NC(=O)COc2ccc(S(=O)(=O)NC(C)CC)cc2)cc1 (stereo not given) returned Autophagy HCS inactive, Insulin prom up 3.08*, INS promoter inh -7.9, Arbovirus anti 7.0, RBBP9 inhibitor -11.0 and PKD1 kinase inh -0.9.
`Nc1ccc2nc(SCC(=O)N3CCN(c4ccccc4)CC3)sc2c1` gave Insulin prom up -1.18 and RBBP9 inhibitor -3.7.
Cc1cc(=O)oc2cc(OCC(=O)OCC(=O)NC3CC3)ccc12 was read as Autophagy HCS inactive, Insulin prom up 3.8*, Arbovirus anti 4.8, RBBP9 inhibitor -3.4 and PKD1 kinase inh -4.4.
Screening CC(Nc1cc(=O)n(C)c(=O)n1C)c1ccccc1 (stereo not given) returned Autophagy HCS inactive, Insulin prom up -0.05, INS promoter inh 0.0, Arbovirus anti -3.0, RBBP9 inhibitor -3.1 and PKD1 kinase inh -7.1.
Nc1ccc2nc(SCC(=O)N3CCOCC3)sc2c1 was read as Autophagy HCS inactive, Insulin prom up 1.16, INS promoter inh 80.0*, Arbovirus anti -12.3, RBBP9 inhibitor -4.5 and PKD1 kinase inh 6.9.

Compound activity: PubChem BioAssay, several laboratories
